Structures are written as SMILES.

The target in assay [1] is Matrix metalloproteinase-9 (Homo sapiens, UniProt P14780). The assay can be described thus: Inhibitory activity against Matrix metalloprotease-9 (concentration required for 50% inhibition of enzyme activity). In a few lines:
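Substrate added from a 1 mM DMSO stock, reaction 60 min, stopped with 3% acetic acid. Fluorescence read at ex 320/em 405 nm. Mean of two assays; IC50 taken as 50% inhibition.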

For assay [2], the target named is 72 kDa type IV collagenase (Homo sapiens, UniProt P08253).
Sequence of 72 kDa type IV collagenase (P08253 whole entry): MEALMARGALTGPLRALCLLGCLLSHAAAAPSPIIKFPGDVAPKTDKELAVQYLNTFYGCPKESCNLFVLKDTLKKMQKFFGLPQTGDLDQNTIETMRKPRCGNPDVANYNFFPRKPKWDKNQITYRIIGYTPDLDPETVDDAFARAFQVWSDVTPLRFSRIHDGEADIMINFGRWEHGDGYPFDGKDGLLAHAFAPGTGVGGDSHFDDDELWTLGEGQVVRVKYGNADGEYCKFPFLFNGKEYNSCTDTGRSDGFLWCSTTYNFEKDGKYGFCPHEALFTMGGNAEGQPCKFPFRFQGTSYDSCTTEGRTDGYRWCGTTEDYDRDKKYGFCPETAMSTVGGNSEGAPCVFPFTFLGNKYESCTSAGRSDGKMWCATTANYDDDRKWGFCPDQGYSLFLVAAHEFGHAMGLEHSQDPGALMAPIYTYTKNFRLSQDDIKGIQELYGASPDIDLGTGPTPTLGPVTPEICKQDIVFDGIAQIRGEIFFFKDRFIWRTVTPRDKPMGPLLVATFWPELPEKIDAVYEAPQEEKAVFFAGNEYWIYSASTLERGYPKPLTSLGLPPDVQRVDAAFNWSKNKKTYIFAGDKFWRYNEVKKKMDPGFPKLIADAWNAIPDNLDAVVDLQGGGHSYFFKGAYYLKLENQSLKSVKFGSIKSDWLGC

Sequence of Matrix metalloproteinase-9 (P14780 whole entry): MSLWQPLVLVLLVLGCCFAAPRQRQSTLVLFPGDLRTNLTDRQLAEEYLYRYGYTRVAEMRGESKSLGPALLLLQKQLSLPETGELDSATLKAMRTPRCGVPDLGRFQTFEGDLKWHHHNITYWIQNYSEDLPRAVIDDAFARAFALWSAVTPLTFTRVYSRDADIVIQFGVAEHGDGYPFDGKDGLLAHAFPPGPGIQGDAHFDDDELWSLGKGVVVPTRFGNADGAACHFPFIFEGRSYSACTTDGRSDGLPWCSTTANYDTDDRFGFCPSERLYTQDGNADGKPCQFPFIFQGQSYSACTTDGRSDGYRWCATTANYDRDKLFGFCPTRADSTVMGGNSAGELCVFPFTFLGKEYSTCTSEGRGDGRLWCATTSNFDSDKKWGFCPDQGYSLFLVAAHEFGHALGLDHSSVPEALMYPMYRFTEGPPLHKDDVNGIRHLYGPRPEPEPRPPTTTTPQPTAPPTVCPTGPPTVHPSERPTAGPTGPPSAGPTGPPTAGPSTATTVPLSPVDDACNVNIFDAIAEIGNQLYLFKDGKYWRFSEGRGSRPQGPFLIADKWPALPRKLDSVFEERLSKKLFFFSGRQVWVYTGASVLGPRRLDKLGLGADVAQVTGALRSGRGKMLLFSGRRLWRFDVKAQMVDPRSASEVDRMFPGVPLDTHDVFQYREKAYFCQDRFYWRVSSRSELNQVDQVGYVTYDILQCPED

A word on the IC50: it is the point on the concentration scale where inhibition reaches its midpoint. As for `CCc1ccc(C#Cc2ccc(S(=O)(=O)N[C@H](Cc3c[nH]c4ccccc34)C(=O)O)s2)cc1`, inhibition in assay [1] was half-maximal at 7.3 nM (IC50).
On to `COc1ccc(C#Cc2ccc(S(=O)(=O)N[C@H](Cc3c[nH]c4ccccc34)C(=O)O)cc2)cc1`, for which the figures for the IC50 in assay [1] and in assay [2] were 8.2 nM and 0.65 nM, respectively.
The matching figures for `CCCCc1ccc(C#Cc2ccc(S(=O)(=O)N[C@@H](C(=O)O)C(C)C)s2)cc1`: 210 nM and 5.4 nM.
As to `CC(C)[C@H](C(=O)O)N(C)S(=O)(=O)c1ccc(-c2nnn(-c3ccccc3)n2)cc1`, the IC50 in assay [1] turned out to be 870 nM.
On the same count and under the same terms, for `O=C(O)[C@@H](Cc1ccccc1)NS(=O)(=O)c1ccc(-c2ccccc2)cc1` the value was 2700 nM; for `CCCCOc1ccc(C#Cc2ccc(S(=O)(=O)N[C@H](Cc3c[nH]c4ccccc34)C(=O)O)s2)cc1`, 2000 nM.
As to `O=C(O)[C@@H](Cc1ccccc1)NS(=O)(=O)c1ccc(-c2ccc(-c3ccccc3)cc2)cc1`, the concentration for half-maximal inhibition (IC50) in assay [1] came to 12 nM; in assay [2], 4.4 nM.
In the same order, the values of `CC(C)[C@@H](NS(=O)(=O)c1ccc(C#Cc2ccc(Oc3ccccc3)cc2)s1)C(=O)O` are 260 nM and 18 nM.
In the same order, the values of `O=C(O)[C@@H](Cc1c[nH]c2ccccc12)NS(=O)(=O)c1cccc2ccccc12` are over 20000 nM and over 20000 nM.
`O=C(O)[C@@H](Cc1c[nH]c2ccccc12)NS(=O)(=O)c1ccc(C#Cc2ccc(Oc3ccccc3)cc2)s1`: it took 2300 nM to reach half-maximal inhibition in assay [1] (IC50).
Same read-out and setting: for `O=C(N[C@H](Cc1ccccc1)C(=O)O)c1ccc(-c2ccccc2)cc1` the value was over 20000 nM.
With `O=C(O)[C@@H](Cc1ccccc1)NS(=O)(=O)c1ccc(C#Cc2ccccc2)cc1`, the concentration for half-maximal inhibition (IC50) amounted to 340 nM in assay [1] and 20 nM in assay [2].
The molecule `Cc1ccc(C#Cc2ccc(S(=O)(=O)N[C@H](Cc3c[nH]c4ccccc34)C(=O)O)s2)cc1` [S-3304] came in with a half-maximal inhibitory concentration (IC50) in assay [1] of 9.6 nM. In other words, the single-digit nanomolar range.
On the same count and under the same terms, for `CCCCc1ccc(C#Cc2ccc(S(=O)(=O)N[C@H](Cc3c[nH]c4ccccc34)C(=O)O)s2)cc1` the value was 2700 nM.
For the molecule `O=C(O)[C@@H](Cc1ccccc1)NS(=O)(=O)c1ccc(Br)cc1`, the half-inhibitory concentration (IC50) in assay [1] is over 20000 nM; in assay [2] it was 7100 nM.
Consider `COc1ccc(C#Cc2ccc(S(=O)(=O)N[C@H](Cc3c[nH]c4ccccc34)C(=O)O)cc2[N+](=O)[O-])cc1`, for which the half-maximal inhibitory concentration (IC50) came out at 1900 nM in assay [1] and 33 nM in assay [2].
On to `Cc1ccccc1C#Cc1ccc(S(=O)(=O)N[C@H](Cc2c[nH]c3ccccc23)C(=O)O)s1`, for which the values for the concentration for half-maximal inhibition (IC50) in assay [1] and in assay [2] were 1700 nM and 81 nM, respectively.
As for `CCc1ccc(C#Cc2ccc(S(=O)(=O)N[C@@H](C(=O)O)C(C)C)s2)cc1`, the concentration for half-maximal inhibition (IC50) in assay [1] stood at 4.4 nM; in assay [2] it was 4.8 nM.
In assay [1], `CC(C)[C@@H](NS(=O)(=O)c1ccc(-c2nnn(-c3ccccc3)n2)cc1)C(=O)O` had an IC50 of 72 nM.
For `CCCCOc1ccc(C#Cc2ccc(S(=O)(=O)N[C@@H](C(=O)O)C(C)C)s2)cc1`, the IC50 was 210 nM in assay [1] and 4.7 nM in assay [2].
In the same order, the values of `Cc1ccc(C#Cc2ccc(S(=O)(=O)N[C@@H](C(=O)O)C(C)C)s2)cc1` are 24 nM and 5.9 nM.
Take `O=C(O)[C@@H](Cc1c[nH]c2ccccc12)NS(=O)(=O)c1ccc2ccccc2c1`: the values for the half-maximal inhibitory concentration (IC50) in assay [1] and in assay [2] were over 20000 nM and 500 nM, respectively.

Source of the values: ChEMBL document CHEMBL1132207, “Homology modeling of gelatinase catalytic domains and docking simulations of novel sulfonamide inhibitors” (J Med Chem, 1999).
